Statin myotox sup: suppression of simvastatin myotoxicity. C2C12 myotubes + simvastatin, ATP luminescence, 48 h; scaled: DMSO 0, geranylgeraniol control 100. rescue of ATP level, % at 7.49 µM. 0.78% of 330,000 active;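 active means mean ATP rescue above about 67%, or every replicate alone reaching that limit, limit read from the data, passing the limit was not always enough; inconclusive means no clear call, values can overlap the other calls; inactive means mean under the limit and some replicate under it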;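 further: myotubes were challenged with 10 µM simvastatin during compound exposure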
PglD inh: PglD (C. jejuni) enzyme inhibition; inhibition, % at 12.5 µM; 0.098% of 360,000 active; purified PglD enzyme, DTNB colorimetric CoA detection; in the data active means inhibition above about 16%, passing the limit was not always enough; inconclusive means no clear call, values can overlap the other calls
E-sel inducer: E-selectin induction on HUVECs | P16581 | HUVEC E-selectin immunofluorescence imaging; normalized: neutral wells 0, TNF-alpha wells 100 | activation, % at 7.58 µM | 0.37% of 260,000 active | AID 686992;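 active means mean E-selectin-positive cell signal at least 10% of the positive control, reached in at least 60% of replicates, without over 20% cell loss; inconclusive means no rule given, readout overlaps actives, possibly toxicity-flagged; inactive means the rest, including those meeting only one limit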
Target sequence (P16581 whole entry, looked up): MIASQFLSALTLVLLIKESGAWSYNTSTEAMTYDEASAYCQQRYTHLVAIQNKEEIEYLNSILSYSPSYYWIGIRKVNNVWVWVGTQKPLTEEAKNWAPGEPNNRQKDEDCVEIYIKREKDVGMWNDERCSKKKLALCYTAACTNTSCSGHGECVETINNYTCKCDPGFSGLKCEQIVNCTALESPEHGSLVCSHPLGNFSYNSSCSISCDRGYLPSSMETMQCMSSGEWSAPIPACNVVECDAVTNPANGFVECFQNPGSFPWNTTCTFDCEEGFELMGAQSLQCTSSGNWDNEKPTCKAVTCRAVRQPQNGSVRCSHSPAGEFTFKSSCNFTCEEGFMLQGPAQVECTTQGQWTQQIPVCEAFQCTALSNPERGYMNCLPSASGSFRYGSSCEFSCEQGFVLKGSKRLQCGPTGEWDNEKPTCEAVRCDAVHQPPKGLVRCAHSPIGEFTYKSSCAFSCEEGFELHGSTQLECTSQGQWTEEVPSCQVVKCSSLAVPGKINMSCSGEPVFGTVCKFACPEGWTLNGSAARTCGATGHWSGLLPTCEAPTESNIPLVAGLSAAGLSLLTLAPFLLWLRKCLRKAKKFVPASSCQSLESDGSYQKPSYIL
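Assay system: HUVEC primary endothelial cells. Input: 3,000 HUVEC seeded per well. Doses: one compound dose added by pin transfer. Read-out basis: % PE-positive cells. Benchmarks: TNF-alpha high, DMSO low. Detection: immunofluorescence imaging. Buffer or medium: EGM-2, gelatin.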
Xi reactivation: X-chromosome reactivation activator; XiGFP mouse fibroblasts, % GFP-positive cells imaging, 3 d; cells co-treated with 5-aza-dC sensitizer; scaled so ellipticine positive control = 100%; activation, % at 7.58 µM; 0.055% of 360,000 active; AID 743238;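 active means mean normalized replicate activation at least 10% and every replicate at or above 10%; inconclusive means only one of the two criteria met; inactive means mean below 10% and not all replicates reach 10%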
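assay system = SV40-immortalized XiGFP fibroblast cells, line 68-5-11 | buffer or medium = DMEM plus 5-aza-dC sensitizer | doses = single-point pinned compound dosing | times = 3-day compound exposure, then 15 min fixation at room temperature | benchmarks = positive control ellipticine, 6 µM final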
FGF22 binding-1: shifts melting point of recombinant human FGF22; activity (Tm shift, normalised), % at 9.99 µM; recombinant FGF22 thermal shift, SYPRO orange fluorescence; percent of sucrose octasulfate shift, DMSO zero; Q9HCT0; 1.5% of 340,000 active;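 active means mean Tm shift, scaled 0 neutral to 100 positive control, at about 1.3% or above, every replicate too, limit read from the data; inconclusive means no clear call, values can overlap the other calls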
Target sequence (Q9HCT0 whole entry, looked up): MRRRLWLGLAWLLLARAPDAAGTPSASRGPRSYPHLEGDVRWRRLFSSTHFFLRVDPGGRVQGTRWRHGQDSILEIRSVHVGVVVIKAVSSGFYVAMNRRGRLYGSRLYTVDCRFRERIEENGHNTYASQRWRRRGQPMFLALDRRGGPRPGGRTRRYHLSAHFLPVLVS
DENV2 CPE: protects cells from dengue virus 2 cytopathic effect; 1.7% of 350,000 active; DENV2-infected cells, cytopathic effect rescue, plate reader; CPE inhibition, % at 9.99 µM; AID 651640; in the data active means CPE inhibition above about 20%, passing the limit was not always enough; inconclusive means no clear call, values can overlap the other calls; tested in BHK-21 cells
FGF22 binding-2: FGF22 (human) binding in thermal shift. 2% of 1,000 active. recombinant FGF22 thermal shift, SYPRO orange fluorescence. shares compounds with FGF22 binding-1. AID 720646. thermal shift activity, °C (ΔTm) at 38 µM;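 active means fitted rise in melting shift crosses a set limit at or below the top valid dose tested; inconclusive means flat fit at mid-level activity, or a poor quality fit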
FGF22 TSA DP: binds human FGF22 shifting its melting temperature. 50 tested, under 10 active. shares compounds with FGF22 binding-1. Thermal shift assay, SYPRO orange, melting temperature shift. Tm shift (activity), % at 38 µM. AID 743017;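 active means compounds whose fitted dose curve of melting temperature shift rises past a set threshold within the tested doses; inconclusive means flat curve at moderate activity, or poor curve fit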
SYPRO no-protein: compound-only SYPRO artifact for FGF22 binders | shares compounds with FGF22 binding-1 | compound-only SYPRO orange thermal shift counter-screen, no protein | AC50, µM (top dose mostly 38 µM) | 2% of 1,000 active | AID 743019;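 active means rising signal whose fitted curve reaches the 0.54 level within the top valid dose, showing a melting point, actives reach about 13 µM in these data; inactive means the rest, including activity in the opposite direction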; further: value is where the raw curve crosses a fixed level and not half-maximal
Each line names hits and unclear results; the compound was inactive in the other large screens (follow-up assays come after a bar, where shown). Hits are enriched below; roughly 3.3% of the tested compounds scored in any of these assays.

CCCC(=O)N1CCC2(CC1)CN(Cc1ccc(Cl)cc1)[C@H](CO)c1[nH]c3cc(OC)ccc3c12	none (no result: Statin myotox sup, PglD inh, FGF22 binding-1)
CC1CC(CC(=O)NC(=S)Nc2ccccc2Cl)C(=O)O1 (configuration not stated)	FGF22 binding-1 1.6 (no result: E-sel inducer) | FGF22 binding-2 inactive | SYPRO no-protein inactive
COc1ccc(C)cc1NS(=O)(=O)c1ccc(NS(=O)(=O)c2ccc(NC(C)=O)cc2)cc1	FGF22 binding-1 2.9 (no result: E-sel inducer, Xi reactivation) | FGF22 binding-2 inactive | FGF22 TSA DP inactive | SYPRO no-protein inactive
C[C@@H]1CN([C@H](C)CO)C(=O)c2cc(NS(=O)(=O)c3ccc(F)cc3)ccc2O[C@@H](C)CCCCO[C@@H]1CN(C)C(=O)c1ccccc1	none (no result: Statin myotox sup)
N#CCC(=O)Nc1ccc(C(=O)NCCc2c[nH]c3ccccc23)cc1	FGF22 binding-1 1.4 | FGF22 binding-2 inactive | SYPRO no-protein inactive
Cc1ccc(C(=O)NC(=S)N(C)C2CCCCC2)cc1Br	none
C[C@H](CO)N1C[C@H](C)[C@@H](CN(C)Cc2ccc(Cl)c(Cl)c2)Oc2c(NC(=O)c3nc4ccccc4s3)cccc2C1=O	none (no result: Statin myotox sup)
COc1ccc(NC(=O)/C=C/C(=O)O)c([N+](=O)[O-])c1	FGF22 binding-1 2.2 (no result: Statin myotox sup) | FGF22 binding-2 inactive | SYPRO no-protein inactive
COc1ccccc1N(C)S(=O)(=O)c1ccc(C(=O)Nc2ccc(C(N)=O)cc2)cc1	FGF22 binding-1 1.7, DENV2 CPE inconclusive | FGF22 binding-2 inactive | SYPRO no-protein inactive
CC(C)NC(=O)N(C)C[C@@H]1Oc2ccc(NC(=O)Cc3cn(C)c4ccccc34)cc2C(=O)N([C@@H](C)CO)C[C@@H]1C	none
O=C(CCc1c[nH]c2ccccc12)Nc1ccc(Oc2cccnc2)cc1	FGF22 binding-1 1.5 (no result: Statin myotox sup, PglD inh) | FGF22 binding-2 inactive | SYPRO no-protein inactive
CCCNC(=O)Nc1ccc2c(c1)C(=O)N(C)C[C@H](OC)[C@@H](C)CN(CCC)[C@H](C)CO2	none (no result: FGF22 binding-1)
CC(=O)N1[C@H](CO)[C@H](c2ccccc2)[C@H]1CN(C(=O)c1cccc(F)c1)C(C)C	FGF22 binding-1 1.7 | FGF22 binding-2 inactive | SYPRO no-protein inactive
COc1ccc(NC(=O)Nc2ccc3c(c2)CC(=O)N([C@@H](C)CO)C[C@@H](C)[C@H](CN(C)Cc2ccc(C(=O)O)cc2)O3)cc1	none
C[C@@H]1CN([C@H](C)CO)S(=O)(=O)c2ccc(C3=CCCC3)cc2O[C@H]1CN(C)C(=O)c1cnccn1	none (no result: PglD inh, FGF22 binding-1, DENV2 CPE)
COc1ccc(C(=O)N2C[C@H]3[C@@H](c4ccccc42)[C@H](CO)N3Cc2ccc3c(c2)OCO3)cc1	none
C[C@@H]1CN([C@@H](C)CO)C(=O)c2cccc(NC(=O)Nc3ccccc3)c2O[C@@H]1CN(C)S(=O)(=O)c1ccc(Cl)cc1	none
NC(=S)N/N=C/c1cc([N+](=O)[O-])ccc1Cl	none (no result: Statin myotox sup)
C[C@H]1CN([C@@H](C)CO)C(=O)c2cc(NS(=O)(=O)c3ccccc3)ccc2O[C@@H]1CN(C)S(=O)(=O)c1ccc(Cl)cc1	none (no result: PglD inh, FGF22 binding-1, DENV2 CPE)
C[C@H]1CN([C@@H](C)CO)C(=O)c2cc(/C=C/c3ccccc3)cnc2O[C@H]1CN(C)Cc1cncnc1	none
Cc1c(C(=O)NCc2cccc(C(F)(F)F)c2)sc(=O)n1Cc1ccc(F)cc1	none (no result: E-sel inducer)
CCOc1cc(C(=O)NCc2ccccc2)ccc1OCC(=O)N1CCOCC1	none (no result: DENV2 CPE)
CO[C@H]1CN(C)C(=O)c2ccc(NS(=O)(=O)c3ccc(C)cc3)cc2OC[C@H](C)NC[C@H]1C	none
COc1ccc(N2CCN(C(=O)c3cc(=O)[nH]c4ccccc34)CC2)cc1	none (no result: PglD inh, E-sel inducer)
O=C1C2C(C(=O)N1CCc1ccccc1)C1C=CC2C12CC2 (configuration not stated)	FGF22 binding-1 2.5 (no result: E-sel inducer, Xi reactivation) | FGF22 binding-2 inactive | SYPRO no-protein inactive
CCC(=O)N1[C@H](CO)[C@@H](c2ccccc2)C12CN(C(=O)c1cnccn1)C2	FGF22 binding-1 1.3 (no result: Statin myotox sup, PglD inh) | FGF22 binding-2 inactive | SYPRO no-protein inactive
COc1ccc(C#Cc2ccc([C@@H]3[C@H]4CN(C(=O)c5ccncc5)CC(=O)N4[C@H]3CO)cc2)cc1	none (no result: Statin myotox sup, PglD inh, FGF22 binding-1)
COc1ccccc1C(=O)C1CCCN(C(=O)c2cc(C(C)C)no2)C1 (configuration not stated)	none
CC1C(=O)Nc2ccc(S(=O)(=O)NCCc3ccc(Cl)cc3)cc2NC1=O (configuration not stated)	FGF22 binding-1 1.6 (no result: E-sel inducer) | FGF22 binding-2 inactive | SYPRO no-protein inactive
O=C(c1cccc(F)c1)N1CC2(C1)[C@H](c1ccccc1)[C@@H](CO)N2C(=O)C1CCOCC1	none (no result: Statin myotox sup, PglD inh)
COc1cc2c(cc1OC)CN(C(=O)[C@@H]1[C@H]3C(=O)O[C@H](c4ccccc4)[C@H](c4ccccc4)N3[C@H](c3ccc(OCCO)cc3)[C@@]13C(=O)Nc1ccc(C#CC4(O)CCCCCC4)cc13)CC2	none (no result: Statin myotox sup, E-sel inducer, Xi reactivation)
CCn1c(O)c(C=NCc2ccccc2)sc1=S	FGF22 binding-1 2.9 (no result: E-sel inducer) | FGF22 binding-2 inactive | SYPRO no-protein inactive
OC[C@H]1[C@@H](c2ccc(-c3cccnc3)cc2)[C@@H]2CN(Cc3ccccn3)CCCCN12	FGF22 binding-1 1.5 | FGF22 binding-2 inactive | SYPRO no-protein inactive
COc1cc([N+](=O)[O-])ccc1NC(=O)Nc1ccc2c(c1)OCCO2	FGF22 binding-1 1.7 (no result: Statin myotox sup, PglD inh, E-sel inducer) | FGF22 binding-2 inactive | SYPRO no-protein inactive
Cc1noc(C)c1NC(=O)Nc1ccc2c(c1)C(=O)N([C@@H](C)CO)C[C@@H](C)[C@H](CN(C)Cc1ccccc1)O2	none
O=C(Nc1ccc2c(c1)OCO2)c1ccc(NC2CC2)c([N+](=O)[O-])c1	FGF22 binding-1 1.6 (no result: Statin myotox sup, E-sel inducer) | FGF22 binding-2 inactive | SYPRO no-protein inactive
COc1ccc(NC(=O)Nc2ccc3c(c2)[C@@H]2C[C@H](CC(=O)NC4CCCC4)O[C@H](CO)[C@@H]2O3)cc1	none
Cc1cc(C(=O)O/N=C(\N)c2ccncc2)ccc1[N+](=O)[O-]	FGF22 binding-1 18 (no result: Statin myotox sup, PglD inh) | FGF22 binding-2 inactive | SYPRO no-protein inactive
O=C(C[C@H]1CC[C@H]2[C@@H](COC[C@H](O)CN2Cc2ccccc2)O1)NCCc1ccccc1	FGF22 binding-1 1.6 | FGF22 binding-2 inactive | SYPRO no-protein inactive
CCNc1c(NS(=O)(=O)c2ccc(Br)s2)c(=O)oc2ccccc12	FGF22 binding-1 1.8 (no result: E-sel inducer) | FGF22 binding-2 inactive | SYPRO no-protein inactive

Screens from PubChem BioAssay.
